Bioassay records from PubChem.
ADAM10 inh = inhibitors of human ADAM10. recombinant ADAM10, EDANS/DABCYL FRET peptide cleavage, 3 h. inhibition, % at 7 µM. 370,000 tested, 0.62% active. AID 720582;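 active = inhibition above a per-campaign cutoff equal to the mean of compounds falling between control-based bounds plus 3 SD, cut at about 20% in these data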;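 also: 0% = DMSO wells while the 100% control is not disclosed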
FAS-TE inh = inhibitors of human fatty acid synthase thioesterase domain. P49327. recombinant FAS-TE, OMFH fluorogenic substrate, fluorescence endpoint. inhibition, % at 15 µM. 360,000 tested, 0.67% active. AID 602261;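 active = compounds whose normalised, plate-corrected inhibition of enzyme fluorescence in the single-dose primary screen is 50% or more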;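 also: 0% = DMSO with enzyme and 100% = substrate without enzyme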
CaV13 ICDI inh = Disruptors of the CACNA1D IQ motif to Ca2+-dependent inactivation inhibitor domain association, primary screening, Förster resonance energy transfer in intact living …; HEK cells, CFP/YFP FRET ICDI-IQ, plate reader, 10 min; percent FRET-ratio fall versus neutral wells; inhibition, % at 12.3 µM; 340,000 tested, 0.098% active; AID 743397;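 active = mean replicate inhibition of at least 30% and at least 1% of replicates passing that level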;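 also: 0% = median of the neutral control wells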
Arrestin-AP2 inh = inhibitors of human beta-arrestin and AP2 interaction; FITC-arrestin peptide / GST-AP2 beads, flow cytometry; AP2 beta2 appendage carries R879A mutation; inhibition, % at 10 µM; 340,000 tested, 0.31% active; AID 504490;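 active = inhibition above a set limit, near 3 SD of compounds lacking own fluorescence, cut at about 54% in these data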;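 also: plate controls were DMSO wells for no effect and 5 µM unlabelled arrestin peptide for full effect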
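Measured by: flow cytometry, FL1 (488/535 nm); Material: AP2 appendage R879A on GSH beads; Evaluation: percent response; Timing: pre-incubation 12 min, peptide binding 1 h, room temperature; Also added: 50 nM FITC-arrestin peptide; Medium: PBS with 0.05% Tween 20 and 0.1% BSA.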
ADAM17 inh = inhibits human ADAM17; recombinant ADAM17, EDANS/DABCYL FRET peptide cleavage; inhibition, % at 6.95 µM; 370,000 tested, 0.83% active; AID 720648;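 active = inhibition above the mean of compounds lying between control limits plus 3 SD, set per campaign, cut at about 8.5% in these data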;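 also: 0% = DMSO-only wells as the low control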
CendR NRP1 mod = modulators of CendR peptide binding to human neuropilin-1; FAM-RPARPAR peptide binding to NRP-1, fluorescence polarization; inhibition, % at 25 µM; 360,000 tested, 0.85% active; AID 602438;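 active = inhibition or corrected inhibition above about 18%, plus a signal ratio from 0.5 to 1.5, limit read from the data, passing the limit was not always enough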
ADAM10 counter = inhibits human ADAM10 in ADAM17 exosite counter-screen. shares compounds with ADAM17 inh. inhibition, % at 6.95 µM. 2,900 tested, 47% active. AID 743256. recombinant ADAM10, EDANS/DABCYL FRET peptide cleavage, 3 h;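 active = mean inhibition over the triplicate runs exceeds the activity threshold set in the earlier primary screen, cut at about 20% in these data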;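 also: 0% = DMSO wells and 100% = marimastat wells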
ADAM17 confirm = human ADAM17 inhibition, confirmation; inhibition, % at 6.95 µM; recombinant ADAM17, EDANS/DABCYL QFRET peptide cleavage; shares compounds with ADAM17 inh; 2,900 tested, 65% active; AID 743257;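 active = mean inhibition across replicates above the hit cutoff set in the primary screen, cut at about 8.5% in these data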;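 also: 0% = DMSO wells and 100% = marimastat wells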
* marks the source's active call; other numbers are inactive results; . = no result shown. An excerpt weighted towards active compounds, which were near 2.9% of everything screened.

SMILES	ADAM10 inh	FAS-TE inh	CaV13 ICDI inh	Arrestin-AP2 inh	ADAM17 inh	CendR NRP1 mod	ADAM10 counter	ADAM17 confirm
Nc1[nH]c(C(=O)c2ccc(Br)cc2)c(-c2ccc(Cl)cc2[N+](=O)[O-])c1C(=O)NCCc1c[nH]c2ccccc12	5.2	.	-8.9	.	9.3*	.	15.1	14.2*
CCc1nnc(NC(=O)c2c(OC)cccc2OC)s1	-7.3	-6.5	-9.1	2.5	-4.6	-12.3	.	.
COC(=O)[C@]12CCCCC=C1N(Cc1cccc3ccccc13)C(=O)[C@H](CC(=O)NCc1ccc(C)o1)C2	13.6	11.1	-9.7	.	5.1	12.4	.	.
Cc1nc2ccc(C(=O)NC(C)(C)C)cn2c1N(C)C(=O)CCc1ccccc1	-36.4	-10.0	-4.8	.	-10.7	6.0	.	.
Cc1cc(=O)n(Cc2ccc(OC(C)C)cc2)c(=S)[nH]1	6.7	-3.6	-14.5	6.1	10.5*	0.8	14.4	9.9*
CCOC(=O)C1=C(C(=O)OCC)C2N(Cc3ccc(C#N)cc3)c3ccccc3[C@@]23C[C@@H](C(=O)OC)N(S(=O)(=O)c2ccc(OC)cc2)C3=N1 (some centres undefined)	16.3	.	-4.3	.	11.9*	.	19.4	11.9*
CCOc1ccc(N(CC(=O)Nc2cccc(C)c2)S(C)(=O)=O)cc1	9.3	0.8	-4.7	16.7	9.0*	-4.8	0.1	1.9
CC(=O)Nc1ccc(C2Nc3cc(C)c(C)cc3NC3=C2C(=O)CC(C)(C)C3)cc1 (centres undefined)	6.5	-7.4	-24.6	-5.4	-4.2	5.9	.	.
C=CCOC(=O)C1=C[C@@H](c2coc3ccccc3c2=O)C[C@@H](OCc2ccc(CO)cc2)O1	6.8	3.1	-7.8	4.6	14.5*	-16.3	25.7*	10.1*
O=C(/C=C/c1ccc(S(=O)(=O)N2CCOCC2)cc1)N1CCCCC1	-9.0	-3.6	-4.2	19.5	1.7	-9.1	.	.
Nc1[nH]c(C(=O)c2ccc(Br)cc2)c(-c2ccccn2)c1C(=O)NCCc1c[nH]c2ccccc12	16.6	.	-5.8	.	8.8*	.	14.7	11.5*
CS(=O)(=O)N(Cc1ccco1)CC(O)Cn1c2ccccc2c2ccccc21 (centres undefined)	9.2	10.6	-7.3	16.0	9.9*	-6.5	3.6	4.6
COC(=O)c1nn(-c2ccccc2)c(Sc2ccc(Br)cc2)c1/C=N/O	3.6	-20.5	.	18.6	11.2*	10.1	10.7	4.4
CC(C)CN(C(=O)COc1ccccc1C(=O)NCc1ccccc1)C1CCS(=O)(=O)C1 (centres undefined)	-10.8	-4.7	-8.9	.	-3.8	6.9	.	.
Oc1c(C(c2ccccn2)N2CCC(Cc3ccccc3)CC2)cc(Cl)c2cccnc12 (centres undefined)	12.1	.	-28.5	.	32.5*	.	22.6*	39.0*
CCCc1ccc(C2C3=C(CC(C)(C)CC3=O)NC3=C2C(=O)c2ccccc23)cc1 (centres undefined)	11.8	30.3	-9.1	1.7	7.9	8.1	.	.
O=C(NCc1ccccc1)[C@H]1CCCN1C(=O)[C@H]1CCCN1C(=O)c1ccc(F)c(C(F)(F)F)c1	-14.5	.	-7.6	.	-5.5	.	.	.
CCCCOC(=O)c1ccc(NC(=O)COC(=O)CN2C(=O)NC3(CCCC3)C2=O)cc1	5.4	5.1	.	-9.7	9.2*	9.0	21.4*	12.5*
Cc1ccc(S(=O)(=O)N(C)[C@H]2C[C@H]3c4cc(-c5ccc6c(c5)OCO6)ccc4CCN3C[C@H]2[C@H](C)O)cc1	-11.3	.	-3.9	.	-4.7	.	.	.
Cc1nc(N2CCCCC2)c2c(C)c(C(=O)Nc3ccc4c(c3)OCCO4)sc2n1	10.9	21.9	-7.2	3.4	9.6*	0.5	16.2	11.5*
O=C(c1c(Cl)nc2sccn12)N1CCN(c2cccc(Cl)c2)CC1	9.9	6.2	.	5.4	9.1*	-3.2	-8.2	-1.5
Cc1ccccc1NC(=O)Cc1nc(COC(=O)c2ccc(Cl)nc2)cs1	-10.5	-13.5	-7.4	-15.8	8.7*	-7.3	6.9	4.6
CN(C(=O)COC(=O)Cc1ccc(Br)cc1)c1c(N)n(Cc2ccccc2)c(=O)[nH]c1=O	-7.8	2.0	-5.7	.	-6.0	-2.7	.	.
CC1(Cc2ccccc2Cl)C(=O)Nc2ccc(OC(F)(F)F)cc21 (centres undefined)	13.4	27.7	-6.6	.	13.0*	-5.0	20.9*	12.6*
CC(C)[C@H](N)c1cn([C@@H](CC(N)=O)C(=O)N2CCNCC2)nn1	0.7	-9.4	-11.6	1.1	-1.3	11.8	.	.
SMILES	ADAM10 inh	FAS-TE inh	CaV13 ICDI inh	Arrestin-AP2 inh	ADAM17 inh	CendR NRP1 mod	ADAM10 counter	ADAM17 confirm
CCOc1ccc(CCN2C(=O)C(=O)N([C@@H](CC(C)C)CN3CCC[C@H]3CN3C(=O)C(=O)NC[C@@H]3CC(C)C)C[C@@H]2Cc2ccc(O)cc2)cc1	-6.0	-9.0	-5.8	.	-1.5	17.5	.	.
NC(=O)[C@@H]1CCCN1C(=O)[C@@H](Cc1ccccc1)NC(=O)[C@H]1O[C@@H](n2ccc(N)nc2=O)[C@H](O)[C@@H]1O	-6.9	.	-2.9	.	-3.1	.	.	.
COc1ccc(CSc2nnc(SCC(=O)Nc3ccccc3-c3ccccc3)s2)cc1	9.3	.	.	.	5.8	.	.	.
N/C(=N\N=C\c1ccc2c(c1)OCO2)c1nonc1N	19.6	-1.4	-5.3	-1.5	9.8*	-8.4	10.6	6.1
Cc1cc(C)cc(N(C(=O)CNC(=O)c2ccco2)C(C(=O)NC2CCCCC2)c2cccnc2)c1 (centres undefined)	2.8	-3.5	-1.9	20.4	-0.1	5.9	.	.
COc1ccccc1-c1csc(C(O)(c2ccccc2)C(F)(F)F)n1 (centres undefined)	16.6	22.1	-3.7	.	10.3*	15.8	33.6*	19.0*
Cc1nn(Cc2noc(C(=O)NCc3ccccn3)n2)c(C)c1Br	8.7	-7.0	-2.7	24.2	9.6*	6.0	-2.1	1.1
Cc1nc(NC(=O)CSc2nc3ccccc3s2)sc1C(=O)N(C)C	1.6	-6.5	.	18.7	10.4*	-4.1	10.4	6.6
CCCCCN1CC(O)=C(c2nc3ccccc3[nH]2)C1=N	11.3	-1.3	4.8	-7.6	10.4*	10.9	11.7	8.4
CC(Oc1ccc(Cl)cc1)c1ccnn1S(=O)(=O)c1ccccc1 (centres undefined)	2.8	25.4	-8.0	1.1	8.9*	14.7	15.3	14.8*
COc1cccc(NC2c3ccccc3C(=O)N2Cc2ccccc2Cl)c1 (centres undefined)	13.5	16.5	-15.2	-3.8	11.7*	2.3	11.8	10.8*
Cc1ccccc1Cn1cc(CN2[C@@H](C)COc3cc(Br)ccc3S2(=O)=O)nn1	9.8	.	.	.	3.0	.	.	.
CC(C)[C@H](N)c1nnc(SCc2ccc(Cl)cc2)o1	1.3	-9.0	-5.5	-2.8	-7.8	-25.8	.	.
Cc1ccc(S(=O)(=O)N2C3CCCCC3O[C@H]2CC(=O)c2ccc(F)cc2)cc1 (some centres undefined)	13.5	.	-8.3	.	9.6*	-0.1	9.5	6.1
O=[N+]([O-])c1cccc(-c2c(-c3ccccc3)ncc3ccc(F)cc23)c1	4.5	25.0	-4.8	16.3	10.7*	7.0	6.4	5.2
